Test results from ChEMBL document CHEMBL4819027, “Design, synthesis and biological evaluation of novel 2-(4-(1H-indazol-6-yl)-1H-pyrazol-1-yl)acetamide derivatives as potent VEGFR-2 inhibitors” (Eur J Med Chem, 2021).

Experiments:
HT-29 = experiment: Antiproliferative activity against human HT-29 cells assessed as cell growth inhibition after 72 hrs by MTT assay; type: functional, cell-based; settings: HT-29, 72 h
Summary of the method: (§1)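 Log-phase cells were seeded at 5 × 10³ per well and attached 24 h. HT-29 and GES-1 were grown in DMEM-based medium, A549/HepG2/HGC-27 in RPMI-1640, HUVEC in ECM with ECGS; all media had 10% FBS. Cells were exposed to graded compound concentrations for 72 h at 37 °C. MTT (5 mg/mL stock) was added for 4 h, formazan dissolved in DMSO, and A490 read. IC50 was obtained by nonlinear sigmoidal regression; mean ± S.E. of three experiments.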

A549 = experiment: Antiproliferative activity against human A549 cells assessed as cell growth inhibition after 72 hrs by MTT assay; type: functional, cell-based; settings: A549, 72 h; summary of the method: as §1
HepG2 = experiment: Antiproliferative activity against human HepG2 cells assessed as cell growth inhibition after 72 hrs by MTT assay; type: functional, cell-based; settings: HepG2, 72 h; summary of the method: as §1
HGC-27 [1] = experiment: Antiproliferative activity against human HGC-27 cells assessed as cell growth inhibition after 72 hrs by MTT assay; type: functional, cell-based; settings: HGC-27, 72 h; summary of the method: as §1
[2] = biological target: Vascular endothelial growth factor receptor 2 (Homo sapiens, UniProt P35968); experiment: Inhibition of VEGFR2 (unknown origin) incubated for 10 mins followed by kinase substrate addition and measured after 30 mins by caliper mobility shift assay
Chain of Vascular endothelial growth factor receptor 2 (P35968 whole entry): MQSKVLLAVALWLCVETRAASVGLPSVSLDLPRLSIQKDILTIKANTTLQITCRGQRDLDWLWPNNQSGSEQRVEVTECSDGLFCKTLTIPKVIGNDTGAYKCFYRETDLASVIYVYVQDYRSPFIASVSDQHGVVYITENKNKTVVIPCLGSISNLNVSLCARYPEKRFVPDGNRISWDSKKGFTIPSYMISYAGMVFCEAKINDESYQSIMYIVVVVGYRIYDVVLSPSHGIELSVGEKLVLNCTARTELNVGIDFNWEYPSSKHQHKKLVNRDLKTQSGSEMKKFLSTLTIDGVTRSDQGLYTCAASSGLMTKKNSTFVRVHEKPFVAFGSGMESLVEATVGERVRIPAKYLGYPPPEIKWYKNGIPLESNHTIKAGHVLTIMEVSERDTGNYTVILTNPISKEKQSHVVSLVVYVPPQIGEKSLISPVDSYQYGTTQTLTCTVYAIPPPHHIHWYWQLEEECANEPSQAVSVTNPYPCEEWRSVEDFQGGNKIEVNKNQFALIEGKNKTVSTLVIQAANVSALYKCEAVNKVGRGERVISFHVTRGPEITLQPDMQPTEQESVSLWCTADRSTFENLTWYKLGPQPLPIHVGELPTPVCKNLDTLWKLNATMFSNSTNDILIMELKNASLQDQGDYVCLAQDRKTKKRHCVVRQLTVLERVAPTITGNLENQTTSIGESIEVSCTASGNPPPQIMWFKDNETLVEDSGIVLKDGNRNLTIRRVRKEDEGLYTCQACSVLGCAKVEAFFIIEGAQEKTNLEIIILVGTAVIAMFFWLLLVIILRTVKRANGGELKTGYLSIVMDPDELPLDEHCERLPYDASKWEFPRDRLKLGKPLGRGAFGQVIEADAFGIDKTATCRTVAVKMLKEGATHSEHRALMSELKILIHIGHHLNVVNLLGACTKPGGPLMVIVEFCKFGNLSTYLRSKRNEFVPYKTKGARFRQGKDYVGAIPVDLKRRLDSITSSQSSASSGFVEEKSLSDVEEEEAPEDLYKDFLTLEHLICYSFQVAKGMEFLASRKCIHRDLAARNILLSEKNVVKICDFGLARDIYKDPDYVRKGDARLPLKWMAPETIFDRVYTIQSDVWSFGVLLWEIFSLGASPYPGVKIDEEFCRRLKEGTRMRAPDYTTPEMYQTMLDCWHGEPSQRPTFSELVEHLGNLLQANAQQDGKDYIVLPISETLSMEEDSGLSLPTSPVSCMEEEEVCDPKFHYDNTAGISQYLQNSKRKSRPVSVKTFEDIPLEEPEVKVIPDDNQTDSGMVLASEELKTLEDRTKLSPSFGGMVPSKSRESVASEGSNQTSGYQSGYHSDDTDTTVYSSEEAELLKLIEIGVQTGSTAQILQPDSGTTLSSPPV

GES1 = experiment: Cytotoxicity against human GES-1 cells assessed as inhibition of cell growth incubated for 72 hrs by MTT assay; type: cell-based; settings: GES1, 72 h; summary of the method: as §1
HUVEC [3] = experiment: Cytotoxicity against human HUVEC cells assessed as inhibition of cell growth incubated for 72 hrs by MTT assay; type: cell-based; summary of the method: as §1
HGC-27 [4] = experiment: Induction of apoptosis in human HGC-27 cells assessed as viable cells level at 5 uM incubated for 24 hrs by propidium iode and annexin V-FITC staining based flow cytometry (reference value: 96.0%); type: functional
HGC-27 [5] = experiment: Induction of apoptosis in human HGC-27 cells assessed as necrotic cells level at 5 uM incubated for 24 hrs by propidium iode and annexin V-FITC staining based flow cytometry (reference value: 1.64%); type: functional
HGC-27 [6] = experiment: Induction of apoptosis in human HGC-27 cells assessed as early apoptotic cells level at 5 uM incubated for 24 hrs by propidium iode and annexin V-FITC staining based flow cytometry (reference value: 1.48%); type: functional
HUVEC [7] = experiment: Antiangiogenic activity against HUVEC cells assessed as reduction in VEGF-induced tube formation tube formation incubated for 12 hrs by matrigel-based assay; type: functional, cell-based; settings: Homo sapiens
Summary of the method: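 HUVECs at 4 × 10⁵ cells/mL seeded on Matrigel that had been polymerized 1 h at 37 °C. Cells were stimulated with 20 ng/mL VEGF and treated with compound (1, 2.5, 5 and 10 μM) or 0.1% DMSO vehicle for 12 h at 37 °C. Tubes were imaged by inverted microscopy. Tube length, surface area and branch points were quantified as pixel area.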

HGC-27 [8] = experiment: Induction of apoptosis in human HGC-27 cells assessed as late apoptotic cells level at 5 uM incubated for 24 hrs by propidium iode and annexin V-FITC staining based flow cytometry (reference value: 0.86%); type: functional
HGC-27 [9] = experiment: Induction of apoptosis in human HGC-27 cells assessed as total apoptotic cells level at 5 uM incubated for 24 hrs by propidium iode and annexin V-FITC staining based flow cytometry; type: functional

Compound	IC50 (HT-29) [µM]	IC50 (A549) [µM]	IC50 (HepG2) [µM]	IC50 (HGC-27 [1]) [µM]	IC50 [2] [µM]	IC50 (GES1) [µM]	IC50 (HUVEC [3]) [µM]	Activity (HGC-27 [4]) [%]	Activity (HGC-27 [5]) [%]	Activity (HGC-27 [6]) [%]	inhibition (HUVEC [7])	Activity (HGC-27 [8]) [%]	Activity (HGC-27 [9]) [%]
Cn1cc(Nc2n[nH]c3cc(-c4cnn(CC(=O)Nc5ccc(Cl)c(C(F)(F)F)c5)c4)ccc23)cn1	9.17	12.1	10.4	12.5	0.22	13.3	4.03	–	–	–	–	–	–
Cc1ccc(NC(=O)Cn2cc(-c3ccc4c(NC(=O)C5CCCC5)n[nH]c4c3)cn2)cc1C(F)(F)F	0.19	1.58	8.34	0.5	0.015	0.75	1.49	–	–	–	–	–	–
Cc1ccc(NC(=O)Cc2cccc(-c3ccc4c(NC(=O)C5CC5)n[nH]c4c3)c2)cc1C(F)(F)F	> 50	20.9	25.5	15.6	–	48.5	> 50	–	–	–	–	–	–
Cc1ccc(NC(=O)Cn2cc(-c3ccc4c(NC(=O)C(C)C)n[nH]c4c3)cn2)cc1C(F)(F)F	0.48	2.48	13.7	0.39	0.028	> 100	2.43	–	–	–	–	–	–
Cc1ccc(NC(=O)Cn2cc(-c3ccc4c(NC(=O)C5CC5)n[nH]c4c3)nn2)cc1C(F)(F)F	> 50	> 50	> 50	> 50	–	> 100	< 1	–	–	–	–	–	–
Cc1ccc(NC(=O)Cn2cc(-c3ccc4c(NC(=O)C5CCN(C)CC5)n[nH]c4c3)cn2)cc1C(F)(F)F	1.79	5.28	15.3	0.16	0.011	5.31	53.9	–	–	–	–	–	–
Cc1ccc(NC(=O)Cn2cc(-c3ccc4c(N)n[nH]c4c3)cn2)cc1C(F)(F)F	1.54	7.09	4.18	4.98	0.0027	6.96	5.24	–	–	–	–	–	–
O=C(Cn1cc(-c2ccc3c(NC(=O)C4CC4)n[nH]c3c2)cn1)Nc1cc(C(F)(F)F)ccc1F	5.06	8.82	5.61	3.73	0.012	25	5.26	–	–	–	–	–	–
Cn1cc2ccc(Nc3n[nH]c4cc(-c5cnn(CC(=O)Nc6ccc(Cl)c(C(F)(F)F)c6)c5)ccc34)cc2n1	6.11	4.72	4.32	5.03	0.249	10	6.4	–	–	–	–	–	–
CCNc1n[nH]c2cc(-c3cnn(CC(=O)Nc4ccc(C)c(C(F)(F)F)c4)c3)ccc12	8.32	8.48	15.1	1.19	0.038	1.9	> 50	–	–	–	–	–	–
Nc1n[nH]c2cc(-c3cnn(CC(=O)Nc4cccc(C(F)(F)F)c4)c3)ccc12	3.97	19.5	11.5	10.2	0.0074	22.3	7.25	–	–	–	–	–	–
CS(=O)(=O)Cc1cccc(Nc2n[nH]c3cc(-c4cnn(CC(=O)Nc5ccc(Cl)c(C(F)(F)F)c5)c4)ccc23)c1	3.69	7.17	6.54	1.26	0.143	17.7	7.22	–	–	–	–	–	–
CNS(=O)(=O)c1cc(Nc2n[nH]c3cc(-c4cnn(CC(=O)Nc5ccc(Cl)c(C(F)(F)F)c5)c4)ccc23)ccc1C	3.27	1.37	3.83	0.39	0.407	3.37	1.45	–	–	–	–	–	–
Cc1ccc(NC(=O)Cn2nc(C)c(-c3ccc4c(NC(=O)C5CC5)n[nH]c4c3)c2C)cc1C(F)(F)F	14.7	1.81	27.4	2.79	0.307	11.9	6.62	–	–	–	–	–	–
O=C(Cn1cc(-c2ccc3c(NC(=O)C4CC4)n[nH]c3c2)cn1)Nc1ccc(Cl)c(C(F)(F)F)c1	1.37	8.55	6.03	1.05	0.014	29.8	1.07	–	–	–	–	–	–
Cc1ccc(NC(=O)Cn2cc(-c3ccc4c(NC(=O)c5cnn(C)c5)n[nH]c4c3)cn2)cc1C(F)(F)F	4.92	3.86	2.61	0.021	0.00073	1.67	4.41	–	–	–	–	–	–
Nc1n[nH]c2cc(-c3cnn(CC(=O)Nc4cc(C(F)(F)F)ccc4F)c3)ccc12	7.83	20.5	13.3	15.5	0.022	7.64	23.9	–	–	–	–	–	–
Cc1ccc(NC(=O)Cc2ccc(-c3ccc4c(NC(=O)C5CC5)n[nH]c4c3)cc2)cc1C(F)(F)F	44.7	45.1	> 50	33.7	–	> 100	> 100	–	–	–	–	–	–
Nc1n[nH]c2cc(-c3cnn(CC(=O)Nc4ccc(Cl)c(C(F)(F)F)c4)c3)ccc12	3.57	12.5	7.71	7.68	0.012	12	6.84	–	–	–	–	–	–
Cc1ccc(NC(=O)Cn2cc(-c3ccc4c(NC(=O)C5CC5)n[nH]c4c3)cn2)cc1C(F)(F)F	1.01	2.16	2.51	0.63	0.0014	4.24	0.95	–	–	–	–	–	–
Cc1ccc(NC(=O)Cn2cc(-c3ccc4c(NCC5CC5)n[nH]c4c3)cn2)cc1C(F)(F)F	11	9.88	22.3	1.22	0.06	12	17.9	–	–	–	–	–	–
Cc1ccc(NC(=O)Cn2cc(-c3ccc4c(NC(=O)C5CC5)n[nH]c4c3)c(C)n2)cc1C(F)(F)F	7.03	1.65	20.4	0.65	0.027	3.09	4.92	–	–	–	–	–	–
Cc1ccc(NC(=O)Cc2ccc(-c3ccc4c(NC(=O)C5CC5)n[nH]c4c3)s2)cc1C(F)(F)F	8.09	0.96	38.1	3.09	0.012	13.9	5.62	–	–	–	–	–	–
Cc1ccc(NC(=O)Cn2cc(-c3ccc4c(NC(=O)c5cccnc5)n[nH]c4c3)cn2)cc1C(F)(F)F	7.78	5.34	9.08	1.17	0.0023	8.46	1.75	–	–	–	–	–	–
CNC(=O)c1cc(Oc2ccc(NC(=O)Nc3ccc(Cl)c(C(F)(F)F)c3)cc2)ccn1 [SORAFENIB]	5.57	5.13	6.18	5.22	–	9.59	8.33	50.6	24	6.91	Dose-Dependent Effect	18.5	25.41
O=C(Cn1cc(-c2ccc3c(Nc4cccnc4)n[nH]c3c2)cn1)Nc1ccc(Cl)c(C(F)(F)F)c1	5.21	7.96	5.63	3.65	0.892	12.8	8.04	–	–	–	–	–	–
